Test results as given in ChEMBL document CHEMBL2385063, “Identification of 2-(2-(1-naphthoyl)-8-fluoro-3,4-dihydro-1H-pyrido[4,3-b]indol-5(2H)-yl)acetic acid (setipiprant/ACT-129968), a potent, selective, and orally bioavailable chemoattractant receptor-homologous molecule expressed on Th2 cells (CRTH2) antagonist” (J Med Chem, 2013).
pIC50: −log10 of the molar value. In brackets after ≈: the same amount, converted by molar mass. Activity calls are given as the source filed them. No cut-off for these calls is given here.

Key:
[1] = molecular target: T1, Prostaglandin D2 receptor (Homo sapiens, UniProt Q13258); assay: Displacement of [3H]PGD2 from recombinant human prostanoid DP1 receptor expressed in CHO cells after 90 mins by scintillation counting analysis; type: cell-based
T1 sequence (Q13258 whole entry): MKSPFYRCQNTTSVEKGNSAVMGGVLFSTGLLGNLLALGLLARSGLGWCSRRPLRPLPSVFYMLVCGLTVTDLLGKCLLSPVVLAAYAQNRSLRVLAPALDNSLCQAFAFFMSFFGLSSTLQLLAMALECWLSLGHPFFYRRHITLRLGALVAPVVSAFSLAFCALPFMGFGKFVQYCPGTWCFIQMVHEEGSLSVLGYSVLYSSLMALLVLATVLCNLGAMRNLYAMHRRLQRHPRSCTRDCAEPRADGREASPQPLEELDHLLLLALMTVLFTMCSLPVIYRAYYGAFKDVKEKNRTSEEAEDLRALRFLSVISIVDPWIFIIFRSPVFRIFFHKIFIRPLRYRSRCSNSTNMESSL
In short: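 Competitive binding with CHO cells stably expressing high levels of recombinant hDP1, using [3H]PGD2 as ligand; IC50 reported.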

[2] = molecular target: T2, Prostaglandin D2 receptor 2 (Homo sapiens, UniProt Q9Y5Y4); assay: Antagonist activity at CRTH2 receptor in human eosinophils assessed as inhibition of PGD2-induced cell shape change incubated for 10 mins prior to PGD2 induction measured after 5 mins by FACS flow cytometric analysis in presence of human plasma
T2 sequence (Q9Y5Y4 whole entry): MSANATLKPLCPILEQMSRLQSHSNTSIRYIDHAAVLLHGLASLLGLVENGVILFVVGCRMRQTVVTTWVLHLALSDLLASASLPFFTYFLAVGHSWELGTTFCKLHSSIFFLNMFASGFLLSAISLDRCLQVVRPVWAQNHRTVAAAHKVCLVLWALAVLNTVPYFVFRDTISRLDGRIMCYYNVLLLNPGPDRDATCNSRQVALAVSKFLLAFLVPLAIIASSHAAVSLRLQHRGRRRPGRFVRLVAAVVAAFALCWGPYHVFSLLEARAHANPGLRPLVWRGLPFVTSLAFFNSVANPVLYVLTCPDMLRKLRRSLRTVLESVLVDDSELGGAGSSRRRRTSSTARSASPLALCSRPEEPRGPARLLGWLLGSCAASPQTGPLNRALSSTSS

[3] = molecular target: T3, Chemoattractant receptor-homologous molecule expressed on Th2 cells (Cavia porcellus) (UniProt Q56D28); assay: Antagonist activity at guinea pig CRTH2 receptor assessed as inhibition of calcium flux by cell-based FLIPR assay; type: functional
T3 sequence (whole entry): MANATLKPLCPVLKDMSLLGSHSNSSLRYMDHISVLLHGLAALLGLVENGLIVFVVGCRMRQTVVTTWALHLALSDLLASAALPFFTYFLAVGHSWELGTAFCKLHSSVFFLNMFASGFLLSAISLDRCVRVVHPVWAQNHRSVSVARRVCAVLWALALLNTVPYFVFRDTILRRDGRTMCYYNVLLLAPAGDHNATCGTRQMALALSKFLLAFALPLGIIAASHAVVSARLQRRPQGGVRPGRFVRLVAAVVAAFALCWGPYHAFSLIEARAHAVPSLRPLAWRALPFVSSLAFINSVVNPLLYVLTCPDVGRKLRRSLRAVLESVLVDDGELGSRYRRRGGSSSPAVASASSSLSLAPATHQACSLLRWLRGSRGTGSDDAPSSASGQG

[4] = Intrinsic clearance in rat liver microsomes measured per mg of protein at 1 uM by LC/MS-MS analysis; type: ADME, Microsome; conditions: read-out: CLH
[5] = Half life in simulated gastric fluid at 2 uM by LC-MS analysis; type: physicochemical
In short: (§1)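 Compounds were incubated in simulated gastric fluid for 1 h or simulated intestinal fluid for 4 h. Unchanged parent was quantified by LC-MS.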

[6] = Elimination half life in human plasma at 1 mM by HR-LC-MS analysis; type: ADME, cell-free; conditions: read-out: beta t1/2
[7] = Intrinsic clearance in rat hepatocytes measured per 10^6 cells at 1 uM by LC/MS-MS analysis; type: ADME, cell-based, Hepatocyte; conditions: read-out: CLH
[8] = Solubility of the compound in aqueous buffer at pH 7; type: physicochemical
In short: (§2)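 Compound was stirred in water, 60 mM citrate buffer pH 4 or 70 mM phosphate buffer pH 7 at 300 rpm, 25 °C, for 24 h. The mixture was filtered, and the filtrate concentration was measured by HPLC-UV at 250 nm against a calibration curve.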

[9] = Intrinsic clearance in human liver microsomes measured per mg of protein at 1 uM by LC/MS-MS analysis; type: ADME, Microsome; conditions: read-out: CLH
Cytochrome P450 2D6 = Cytochrome P450 2D6 (Homo sapiens, UniProt P10635); assay: Inhibition of CYP2D6 in human liver microsomes assessed as dextromethorphan O-demethylation by LC-MS/MS analysis; type: ADME, Microsome
[10] = Solubility of the compound in aqueous buffer at pH 4; type: physicochemical; in short: as §2
[11] = Half life in simulated intestinal fluid at 2 uM by LC-MS analysis; type: physicochemical; in short: as §1
Cytochrome P450 3A4 = Cytochrome P450 3A4 (Homo sapiens, UniProt P08684); assay: Inhibition of CYP3A4 in human liver microsomes assessed as midazolam-1'-hydroxylation by LC-MS/MS analysis; type: ADME, Microsome
[12] = Elimination half life in Sprague-Dawley rat plasma at 1 mM by HR-LC-MS analysis; type: ADME, cell-free; conditions: read-out: beta t1/2
[13] = n-octanol-KH2PO4-Na2HPO4 buffer partition coefficient, log D of the compound at pH 7.4 by shake flask method; type: physicochemical
Cytochrome P450 2C9 = Cytochrome P450 2C9 (Homo sapiens, UniProt P11712); assay: Inhibition of CYP2C9 in human liver microsomes assessed as diclofenac 4'-hydroxylation by LC-MS/MS analysis; type: ADME, Microsome
[14] = molecular target: T2, Prostaglandin D2 receptor 2; assay: Antagonist activity at CRTH2 receptor in human eosinophils assessed as inhibition of PGD2-induced cell shape change incubated for 1 hr prior to PGD2 induction measured after 5 mins by FACS flow cytometric analysis in presence of human plasma; conditions: in the assay text read “incubated for 10 mins” for “incubated for 1 hr”
In short: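 Polymorphonuclear cells isolated from healthy-donor blood on a Polymorphprep gradient (500g, 30 min), erythrocytes lysed hypotonically. Cells stained 1 h with CD49d-APC, mixed with human plasma, preincubated with antagonist, then stimulated with 15 nM PGD2 for 5 min at 37 °C. Fixed in cold 1% paraformaldehyde. Eosinophils gated by CD49d/SSC; activation read as % cells with raised forward scatter.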

[15] = Solubility of the compound in water at pH 4.3; type: physicochemical; in short: as §2

Cytochrome P450 2C9, sequence (P11712 whole entry): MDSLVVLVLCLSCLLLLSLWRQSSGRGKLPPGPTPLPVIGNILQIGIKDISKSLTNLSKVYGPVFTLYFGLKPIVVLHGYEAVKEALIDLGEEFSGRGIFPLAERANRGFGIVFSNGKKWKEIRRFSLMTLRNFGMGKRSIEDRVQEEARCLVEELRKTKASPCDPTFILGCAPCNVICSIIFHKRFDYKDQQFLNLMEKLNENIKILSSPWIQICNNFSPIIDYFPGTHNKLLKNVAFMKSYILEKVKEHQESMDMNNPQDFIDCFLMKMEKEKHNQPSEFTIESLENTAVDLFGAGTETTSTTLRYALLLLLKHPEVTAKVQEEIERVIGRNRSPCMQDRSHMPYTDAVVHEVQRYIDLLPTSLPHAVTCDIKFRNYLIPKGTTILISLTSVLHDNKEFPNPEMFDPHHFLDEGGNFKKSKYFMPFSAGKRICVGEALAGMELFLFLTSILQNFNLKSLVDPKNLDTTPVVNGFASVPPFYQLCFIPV
Cytochrome P450 2D6, sequence (P10635 whole entry): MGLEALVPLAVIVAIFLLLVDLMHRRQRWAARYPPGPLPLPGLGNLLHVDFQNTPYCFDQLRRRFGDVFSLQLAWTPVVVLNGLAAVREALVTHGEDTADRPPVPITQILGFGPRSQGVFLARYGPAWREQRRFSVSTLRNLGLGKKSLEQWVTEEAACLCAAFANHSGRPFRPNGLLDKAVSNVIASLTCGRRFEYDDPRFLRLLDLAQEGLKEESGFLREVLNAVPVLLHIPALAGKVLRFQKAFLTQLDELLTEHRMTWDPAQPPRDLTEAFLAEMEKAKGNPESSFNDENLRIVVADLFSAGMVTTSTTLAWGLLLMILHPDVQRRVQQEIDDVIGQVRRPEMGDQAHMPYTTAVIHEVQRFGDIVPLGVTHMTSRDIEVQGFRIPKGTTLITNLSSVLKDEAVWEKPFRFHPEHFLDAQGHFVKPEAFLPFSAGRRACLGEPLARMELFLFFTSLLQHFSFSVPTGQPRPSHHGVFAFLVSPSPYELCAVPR
Cytochrome P450 3A4, sequence (P08684 whole entry): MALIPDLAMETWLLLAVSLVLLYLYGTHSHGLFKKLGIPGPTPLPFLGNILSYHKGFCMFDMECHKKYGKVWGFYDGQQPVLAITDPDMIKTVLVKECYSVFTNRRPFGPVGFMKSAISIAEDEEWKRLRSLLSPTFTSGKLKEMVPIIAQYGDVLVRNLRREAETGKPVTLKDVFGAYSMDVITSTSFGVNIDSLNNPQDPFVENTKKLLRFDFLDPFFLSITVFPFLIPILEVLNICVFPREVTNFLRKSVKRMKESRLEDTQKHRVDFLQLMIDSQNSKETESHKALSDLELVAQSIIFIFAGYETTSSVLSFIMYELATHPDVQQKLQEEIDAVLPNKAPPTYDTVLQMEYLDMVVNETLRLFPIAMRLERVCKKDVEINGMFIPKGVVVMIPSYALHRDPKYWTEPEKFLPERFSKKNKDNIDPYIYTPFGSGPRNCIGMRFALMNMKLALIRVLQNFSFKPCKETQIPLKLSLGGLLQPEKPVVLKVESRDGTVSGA

SMILES	pIC50 [1]	pIC50 [2]	inhibition [3]	microsomal CLint at 1 µM [4] [µL/min/mg]	half-life at 2 µM [5] [min]	half-life [6] [min]	hepatocyte CLint at 1 µM [7] [µL/min/1e6 cells]	solubility [8] [µg/mL]	microsomal CLint at 1 µM [9] [µL/min/mg]	pIC50 (Cytochrome P450 2D6)	solubility [10] [µg/mL]	half-life at 2 µM [11] [min]	pIC50 (Cytochrome P450 3A4)	half-life [12] [min]	logD [13]	pIC50 (Cytochrome P450 2C9)	pIC50 [14]	solubility [15] [µg/mL]
O=C(O)Cn1c2c(c3cc(C(F)(F)F)ccc31)CN(C(=O)c1ccccc1)CC2	< 5.00	6.89	Active															
O=C(O)Cn1c2c(c3ccccc31)CN(C(=O)c1cccc3ccccc13)CC2	6.11	5.95		36	> 60	> 240	1.5	830 (≈ 2160 µM)	< 4	< 4.30	90 (≈ 234 µM)	> 240	< 4.30	> 240	0.2	4.40		
O=C(O)Cn1c2c(c3cc(F)cc(Cl)c31)CN(C(=O)c1cccc(Cl)c1)CC2	5.39		Active															
O=C(O)Cn1c2c(c3cc(F)ccc31)CN(C(=O)Cc1cccc3ccccc13)CC2	< 5.00		Active	63	> 60	> 240		560 (≈ 1340 µM)	6	< 4.30	21 (≈ 50.4 µM)	> 240	< 4.30	> 240	0.2	4.80	6.56	
O=C(O)Cn1c2c(c3cc(F)ccc31)CN(C(=O)c1cccc(Cl)c1)CC2	< 5.00			< 4	> 60	> 240	1.9	1000 (≈ 2590 µM)	< 4	< 4.30	140 (≈ 362 µM)	> 240	< 4.30	> 240	-0.3	< 4.30	7.22	
COc1ccc2c(c1)c1c(n2CC(=O)O)CCN(C(=O)c2ccccc2)C1			Active															
O=C(O)Cn1c2c(c3cc(Cl)ccc31)CN(C(=O)c1cccc3ccccc13)CC2	6.16	7.00	Active															
O=C(O)Cn1c2c(c3ccccc31)CN(C(=O)C1CCCCC1)CC2			Active															
O=C(O)Cn1c2c(c3cc(F)ccc31)CN(C(=O)CCc1cccc3ccccc13)CC2	< 5.00	6.68	Active															
CCc1ccc(-c2ccc(C(=O)N3CCc4c(c5ccccc5n4CC(=O)O)C3)cc2)cc1	6.11		Active	31	> 60	> 240	5.3	30 (≈ 68.4 µM)	85	< 4.30	1 (≈ 2.28 µM)	> 240	< 4.30	> 240	1.8	4.85	6.62	2 (≈ 4.56 µM)
O=C(O)Cn1c2c(c3cc(F)ccc31)CN(C(=O)c1cccs1)CC2	< 5.00		Active	8	> 60	> 240	2.1	930 (≈ 2590 µM)	< 4	< 4.30	80 (≈ 223 µM)	> 240	< 4.30	> 240	0.2	4.37	7.47	
Cc1ccc2c(c1)c1c(n2CC(=O)O)CCN(C(=O)c2cccc3ccccc23)C1	5.57		Active														6.47	
O=C(O)Cn1c2c(c3cc(F)ccc31)CN(C(=O)c1cccc3ccccc13)CC2 [SETIPIPRANT]	5.89			5	> 60	> 240	3.1	880 (≈ 2190 µM)	5	< 4.30	90 (≈ 224 µM)	> 240	< 4.30	> 240	0.1	< 4.30	6.63	50 (≈ 124 µM)
CC(C)c1ccc2c(c1)c1c(n2CC(=O)O)CCN(C(=O)c2ccccc2)C1			Active															
CCc1ccc(-c2ccc(C(=O)N3CCc4c(c5cccc(Cl)c5n4CC(=O)O)C3)cc2)cc1	6.92		Active															
O=C(O)Cn1c2c(c3ccccc31)CN(C(=O)c1ccccc1)CC2		6.96	Active	< 4	> 60	> 240	0.9		5			> 240		> 240	-1.2	4.82		64 (≈ 191 µM)
O=C(O)Cn1c2c(c3cc(C(F)(F)F)ccc31)CN(C(=O)c1cccc3ccccc13)CC2	5.66	6.74	Active															
O=C(O)Cn1c2c(c3cc(F)ccc31)CN(C(=O)Cc1c[nH]c3ccccc13)CC2	< 5.00		Active	23	> 60	> 240		800 (≈ 1970 µM)	< 4	< 4.30	115 (≈ 284 µM)	> 240	< 4.30	> 240	-0.3	< 4.30	7.30	
O=C(O)Cn1c2c(c3ccccc31)CN(C(=O)c1cccc(Cl)c1)CC2	< 5.00		Active	24	> 60	> 240	1.4	815 (≈ 2210 µM)	5	< 4.30	180 (≈ 488 µM)	> 240	< 4.30	> 240	-0.5	< 4.30	7.30	
O=C(O)Cn1c2c(c3cc(F)cc(Cl)c31)CN(C(=O)c1cccc3ccccc13)CC2	6.51		Active															
